Experiments:
Neuraminidase = Neuraminidase (Influenza A virus, UniProt B4URF0); assay: Inhibition of human Influenza A virus A/PR/8/34(H1N1) sialidase by fluorescence spectrophotometry; design: species or system Influenza A virus (A/Puerto Rico/8/1934(H1N1))
Outline: (§1)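 Influenza A virus suspension in saline (HAU = 26) as sialidase source; mixed with glycodendrimer and 4-MU-Neu5Ac (0.4 mM final) in 20 mM acetate buffer pH 5.2; 37 °C, 30 min; stopped with 100 mM carbonate buffer pH 10.7; released 4-MU fluorescence ex 355/em 460 nm. IC50 read graphically from % inhibition vs concentration, in mM per monomeric sugar unit.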

[1] = target: Neuraminidase (Influenza A virus (A/Memphis/1/1971(H3N2)), UniProt P03471); assay: Inhibition of human influenza A/Memphis/1/71(H3N2) sialidase by fluorescence spectrophotometry; outline: as §1
Chain of Neuraminidase (Influenza A virus (A/Memphis/1/1971(H3N2)), UniProt P03471) (P03471 whole entry): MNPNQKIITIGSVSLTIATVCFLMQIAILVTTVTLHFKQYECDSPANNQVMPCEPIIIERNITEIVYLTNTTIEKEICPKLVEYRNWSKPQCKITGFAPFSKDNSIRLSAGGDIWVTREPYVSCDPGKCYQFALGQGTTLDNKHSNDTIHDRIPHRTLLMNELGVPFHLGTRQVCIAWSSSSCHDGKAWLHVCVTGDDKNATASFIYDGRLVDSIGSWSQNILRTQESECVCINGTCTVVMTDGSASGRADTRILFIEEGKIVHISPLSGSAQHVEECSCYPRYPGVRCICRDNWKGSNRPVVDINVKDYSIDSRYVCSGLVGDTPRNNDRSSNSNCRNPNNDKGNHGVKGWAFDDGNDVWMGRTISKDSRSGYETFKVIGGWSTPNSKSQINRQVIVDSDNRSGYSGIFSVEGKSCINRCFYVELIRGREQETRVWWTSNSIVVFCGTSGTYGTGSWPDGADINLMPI

Chain of Neuraminidase (B4URF0 whole entry): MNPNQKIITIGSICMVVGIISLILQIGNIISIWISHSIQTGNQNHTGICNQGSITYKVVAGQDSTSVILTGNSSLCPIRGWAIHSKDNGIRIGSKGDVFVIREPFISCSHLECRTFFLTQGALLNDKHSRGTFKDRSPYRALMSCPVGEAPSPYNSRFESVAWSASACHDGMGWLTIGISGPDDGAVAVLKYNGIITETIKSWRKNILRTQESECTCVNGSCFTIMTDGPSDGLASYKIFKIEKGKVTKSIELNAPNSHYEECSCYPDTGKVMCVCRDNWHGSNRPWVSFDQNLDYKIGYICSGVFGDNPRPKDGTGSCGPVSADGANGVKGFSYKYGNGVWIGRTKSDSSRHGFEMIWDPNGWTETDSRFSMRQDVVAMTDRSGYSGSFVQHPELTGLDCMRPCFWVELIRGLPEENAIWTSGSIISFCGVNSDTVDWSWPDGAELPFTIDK

Compound | IC50 (Neuraminidase) [mM] | IC50 [1] [mM]
CC(=O)N[C@H]1[C@H]([C@H](O)[C@H](O)CO)O[C@@](SCCCCCSCCCOCCC[Si](CCCOCCCSCCCCCS[C@]2(C(=O)O)C[C@H](O)[C@@H](NC(C)=O)[C@H]([C@H](O)[C@H](O)CO)O2)(CCCOCCCSCCCCCS[C@]2(C(=O)O)C[C@H](O)[C@@H](NC(C)=O)[C@H]([C@H](O)[C@H](O)CO)O2)CCCOCCCSCCCCCS[C@]2(C(=O)O)C[C@H](O)[C@@H](NC(C)=O)[C@H]([C@H](O)[C@H](O)CO)O2)(C(=O)O)C[C@@H]1O | 5 | 5
CC(=O)N[C@H]1[C@H]([C@H](O)[C@H](O)CO)O[C@@](SCCCCCSCCCCCC(=O)NCCC[Si](CCCNC(=O)CCCCCSCCCCCS[C@]2(C(=O)O)C[C@H](O)[C@@H](NC(C)=O)[C@H]([C@H](O)[C@H](O)CO)O2)(CCCNC(=O)CCCCCSCCCCCS[C@]2(C(=O)O)C[C@H](O)[C@@H](NC(C)=O)[C@H]([C@H](O)[C@H](O)CO)O2)c2ccccc2)(C(=O)O)C[C@@H]1O | 2.7 | 7.1
CC(=O)N[C@H]1[C@H]([C@H](O)[C@H](O)CO)O[C@@](SCCCCCSCCCOCCC[Si](CCCOCCCSCCCCCS[C@]2(C(=O)O)C[C@H](O)[C@@H](NC(C)=O)[C@H]([C@H](O)[C@H](O)CO)O2)(CCCOCCCSCCCCCS[C@]2(C(=O)O)C[C@H](O)[C@@H](NC(C)=O)[C@H]([C@H](O)[C@H](O)CO)O2)CCC[Si](C)(C)CCC[Si](CCCOCCCSCCCCCS[C@]2(C(=O)O)C[C@H](O)[C@@H](NC(C)=O)[C@H]([C@H](O)[C@H](O)CO)O2)(CCCOCCCSCCCCCS[C@]2(C(=O)O)C[C@H](O)[C@@H](NC(C)=O)[C@H]([C@H](O)[C@H](O)CO)O2)CCCOCCCSCCCCCS[C@]2(C(=O)O)C[C@H](O)[C@@H](NC(C)=O)[C@H]([C@H](O)[C@H](O)CO)O2)(C(=O)O)C[C@@H]1O | 5 | 1.25
CC(=O)N[C@H]1[C@H]([C@H](O)[C@H](O)CO)O[C@@](SCCCCCSCCCCCC(=O)NCCC[Si](CCCNC(=O)CCCCCSCCCCCS[C@]2(C(=O)O)C[C@H](O)[C@@H](NC(C)=O)[C@H]([C@H](O)[C@H](O)CO)O2)(CCCNC(=O)CCCCCSCCCCCS[C@]2(C(=O)O)C[C@H](O)[C@@H](NC(C)=O)[C@H]([C@H](O)[C@H](O)CO)O2)CCC[Si](CCC[Si](CCCNC(=O)CCCCCSCCCCCS[C@]2(C(=O)O)C[C@H](O)[C@@H](NC(C)=O)[C@H]([C@H](O)[C@H](O)CO)O2)(CCCNC(=O)CCCCCSCCCCCS[C@]2(C(=O)O)C[C@H](O)[C@@H](NC(C)=O)[C@H]([C@H](O)[C@H](O)CO)O2)CCCNC(=O)CCCCCSCCCCCS[C@]2(C(=O)O)C[C@H](O)[C@@H](NC(C)=O)[C@H]([C@H](O)[C@H](O)CO)O2)(CCC[Si](CCCNC(=O)CCCCCSCCCCCS[C@]2(C(=O)O)C[C@H](O)[C@@H](NC(C)=O)[C@H]([C@H](O)[C@H](O)CO)O2)(CCCNC(=O)CCCCCSCCCCCS[C@]2(C(=O)O)C[C@H](O)[C@@H](NC(C)=O)[C@H]([C@H](O)[C@H](O)CO)O2)CCCNC(=O)CCCCCSCCCCCS[C@]2(C(=O)O)C[C@H](O)[C@@H](NC(C)=O)[C@H]([C@H](O)[C@H](O)CO)O2)CCC[Si](CCCNC(=O)CCCCCSCCCCCS[C@]2(C(=O)O)C[C@H](O)[C@@H](NC(C)=O)[C@H]([C@H](O)[C@H](O)CO)O2)(CCCNC(=O)CCCCCSCCCCCS[C@]2(C(=O)O)C[C@H](O)[C@@H](NC(C)=O)[C@H]([C@H](O)[C@H](O)CO)O2)CCCNC(=O)CCCCCSCCCCCS[C@]2(C(=O)O)C[C@H](O)[C@@H](NC(C)=O)[C@H]([C@H](O)[C@H](O)CO)O2)(C(=O)O)C[C@@H]1O | 7.2 | –
CC(=O)N[C@H]1[C@H]([C@H](O)[C@H](O)CO)O[C@@](SCCCCCSCCCOCCC[Si](CCCOCCCSCCCCCS[C@]2(C(=O)O)C[C@H](O)[C@@H](NC(C)=O)[C@H]([C@H](O)[C@H](O)CO)O2)(CCCOCCCSCCCCCS[C@]2(C(=O)O)C[C@H](O)[C@@H](NC(C)=O)[C@H]([C@H](O)[C@H](O)CO)O2)c2ccccc2)(C(=O)O)C[C@@H]1O | 5 | 5
CC(=O)N[C@H]1[C@H]([C@H](O)[C@H](O)CO)O[C@@](SCCCCCSCCC[Si](CCCSCCCCCS[C@]2(C(=O)O)C[C@H](O)[C@@H](NC(C)=O)[C@H]([C@H](O)[C@H](O)CO)O2)(CCCSCCCCCS[C@]2(C(=O)O)C[C@H](O)[C@@H](NC(C)=O)[C@H]([C@H](O)[C@H](O)CO)O2)CCC[Si](CCC[Si](CCCSCCCCCS[C@]2(C(=O)O)C[C@H](O)[C@@H](NC(C)=O)[C@H]([C@H](O)[C@H](O)CO)O2)(CCCSCCCCCS[C@]2(C(=O)O)C[C@H](O)[C@@H](NC(C)=O)[C@H]([C@H](O)[C@H](O)CO)O2)CCCSCCCCCS[C@]2(C(=O)O)C[C@H](O)[C@@H](NC(C)=O)[C@H]([C@H](O)[C@H](O)CO)O2)(CCC[Si](CCCSCCCCCS[C@]2(C(=O)O)C[C@H](O)[C@@H](NC(C)=O)[C@H]([C@H](O)[C@H](O)CO)O2)(CCCSCCCCCS[C@]2(C(=O)O)C[C@H](O)[C@@H](NC(C)=O)[C@H]([C@H](O)[C@H](O)CO)O2)CCCSCCCCCS[C@]2(C(=O)O)C[C@H](O)[C@@H](NC(C)=O)[C@H]([C@H](O)[C@H](O)CO)O2)CCC[Si](CCCSCCCCCS[C@]2(C(=O)O)C[C@H](O)[C@@H](NC(C)=O)[C@H]([C@H](O)[C@H](O)CO)O2)(CCCSCCCCCS[C@]2(C(=O)O)C[C@H](O)[C@@H](NC(C)=O)[C@H]([C@H](O)[C@H](O)CO)O2)CCCSCCCCCS[C@]2(C(=O)O)C[C@H](O)[C@@H](NC(C)=O)[C@H]([C@H](O)[C@H](O)CO)O2)(C(=O)O)C[C@@H]1O | 5 | 7
CC(=O)N[C@H]1[C@H]([C@H](O)[C@H](O)CO)O[C@@](SCCCCCSCCCOCCC[Si](CCCOCCCSCCCCCS[C@]2(C(=O)O)C[C@H](O)[C@@H](NC(C)=O)[C@H]([C@H](O)[C@H](O)CO)O2)(CCCOCCCSCCCCCS[C@]2(C(=O)O)C[C@H](O)[C@@H](NC(C)=O)[C@H]([C@H](O)[C@H](O)CO)O2)CCC[Si](CCC[Si](CCCOCCCSCCCCCS[C@]2(C(=O)O)C[C@H](O)[C@@H](NC(C)=O)[C@H]([C@H](O)[C@H](O)CO)O2)(CCCOCCCSCCCCCS[C@]2(C(=O)O)C[C@H](O)[C@@H](NC(C)=O)[C@H]([C@H](O)[C@H](O)CO)O2)CCCOCCCSCCCCCS[C@]2(C(=O)O)C[C@H](O)[C@@H](NC(C)=O)[C@H]([C@H](O)[C@H](O)CO)O2)(CCC[Si](CCCOCCCSCCCCCS[C@]2(C(=O)O)C[C@H](O)[C@@H](NC(C)=O)[C@H]([C@H](O)[C@H](O)CO)O2)(CCCOCCCSCCCCCS[C@]2(C(=O)O)C[C@H](O)[C@@H](NC(C)=O)[C@H]([C@H](O)[C@H](O)CO)O2)CCCOCCCSCCCCCS[C@]2(C(=O)O)C[C@H](O)[C@@H](NC(C)=O)[C@H]([C@H](O)[C@H](O)CO)O2)CCC[Si](CCCOCCCSCCCCCS[C@]2(C(=O)O)C[C@H](O)[C@@H](NC(C)=O)[C@H]([C@H](O)[C@H](O)CO)O2)(CCCOCCCSCCCCCS[C@]2(C(=O)O)C[C@H](O)[C@@H](NC(C)=O)[C@H]([C@H](O)[C@H](O)CO)O2)CCCOCCSCCCCCS[C@]2(C(=O)O)C[C@H](O)[C@@H](NC(C)=O)[C@H]([C@H](O)[C@H](O)CO)O2)(C(=O)O)C[C@@H]1O | 6.4 | 6.5
CC(=O)N[C@H]1[C@H]([C@H](O)[C@H](O)CO)O[C@@](SCCCCCSCCCCCC(=O)NCCC[Si](CCCNC(=O)CCCCCSCCCCCS[C@]2(C(=O)O)C[C@H](O)[C@@H](NC(C)=O)[C@H]([C@H](O)[C@H](O)CO)O2)(CCCNC(=O)CCCCCSCCCCCS[C@]2(C(=O)O)C[C@H](O)[C@@H](NC(C)=O)[C@H]([C@H](O)[C@H](O)CO)O2)CCCNC(=O)CCCCCSCCCCCS[C@]2(C(=O)O)C[C@H](O)[C@@H](NC(C)=O)[C@H]([C@H](O)[C@H](O)CO)O2)(C(=O)O)C[C@@H]1O | 4.8 | 8.8
CC(=O)N[C@H]1[C@H]([C@H](O)[C@H](O)CO)O[C@@](SCCCCCSCCCCCC(=O)NCCC[Si](CCCNC(=O)CCCCCSCCCCCS[C@]2(C(=O)O)C[C@H](O)[C@@H](NC(C)=O)[C@H]([C@H](O)[C@H](O)CO)O2)(CCCNC(=O)CCCCCSCCCCCS[C@]2(C(=O)O)C[C@H](O)[C@@H](NC(C)=O)[C@H]([C@H](O)[C@H](O)CO)O2)CCC[Si](C)(C)CCC[Si](CCCNC(=O)CCCCCSCCCCCS[C@]2(C(=O)O)C[C@H](O)[C@@H](NC(C)=O)[C@H]([C@H](O)[C@H](O)CO)O2)(CCCNC(=O)CCCCCSCCCCCS[C@]2(C(=O)O)C[C@H](O)[C@@H](NC(C)=O)[C@H]([C@H](O)[C@H](O)CO)O2)CCCNC(=O)CCCCCSCCCCCS[C@]2(C(=O)O)C[C@H](O)[C@@H](NC(C)=O)[C@H]([C@H](O)[C@H](O)CO)O2)(C(=O)O)C[C@@H]1O | 2.8 | 8.1
